Source: the RNAGym collection of RNA variant scans (doi:10.1126/science.aae0568)
This sample holds only a part of the variants without activity.

B1: tRNA (parent)
chain: GUUCCGUUGGCGUAAUGGUAACGCGUCUCCCUCCUAAGGAGAAGACUGCGGGUUCGAGUCCCGUACGGAACG

Variants of: B1
Test: yeast fitness relative to wild type (ratio to wild type); higher = fitter; tRNA-Arg(CCU), competitive growth, 37 C, YPD
Method in brief: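 A pool of Saccharomyces cerevisiae strains, each with a tRNA-Arg(CCU) gene variant at the native genomic locus, was competed in YPD at 37°C for 24 hours across six parallel replicates. The variants had been chemically synthesised at a 3% per-site mutation rate over 69 sites, and gene amplicons before and after competition were read by 100-nucleotide paired-end sequencing. Darwinian fitness relative to wild type rested on changes in genotype frequencies. Genotypes required ≥ 100 starting reads, and estimates < 0.5 were set to 0.5.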

Row | Variant | yeast fitness
1 | GUUCCGUUGGCGUAAUGGUAAGGCGUCUGCCUUCUAAGGAGGAGACUGCGGGUUCGAGUCCCGUACGGAACG | ≤ 0.5
2 | GUUCCGUUGGCGUAAUGGUAAGGCGUCUUCAUCCUAAGGAGAAGACUGCGGGUUCGAGUCCCGUACGGAACG | ≤ 0.5
3 | GUUCCGUUGGCGUAAUGGUAAGGCGUGUCCGUCCUAGGGAGAAGACUGCGGGUUCGAGUCGCGUACGGUACG | 0.758
4 | GUUCCGUUGGCGUAAUGGUAAGGCGUCUGCCUCCUAAGGAGAAGACUGCGGGUUCAAGUCCCGUACGGAACG | 0.575
5 | GUUCCGUUGGCGUAAUGGUAAGGCGUCUCCCUGCUAAGGAGAAGACUGCGAGUUCGAGUCCCGUACGGAACG | ≤ 0.5
6 | GUUCCGUUGGCGUAAUGGUAAGGCGUCUGCCUCCUAAGGAGGAGAUUGCGGGUUCGAGUCCCGUACGGAUCG | ≤ 0.5
7 | GUUCCGUUGGCGUAAUGGUAAGGCGUCUCCCUUCUCAGGUGAAGACUGCGGGUUCGAGUCCCGUACGGAACG | 0.665
8 | GUUCCGUUGGCGUAAUGGUAAGGCGUCUCGCUCCUAAGGAGAAGUCUGCGGGUUCGAGUCCCGUACGGAACG | ≤ 0.5
9 | GUUCCGUUGGCGUAAUGGUAAGGCGUCUCCAUCCUAAGGAGAGGACUGCGGGUUCGAGUCCCGUACGGAUCG | ≤ 0.5
10 | GUUCCGUUGGCGUAAUGGUAAGGCGUCUCCGUCCUAAGGAGAAGACUGCGGGUUCGAGUCCCGUACGGCACG | 0.566
11 | GUUCCGUUGGCGUAAUGGUAAGGCGUCUCCUUCCUAAGGAGAAGACUGCGGGUUCGAGUCCCGUAGGGAACG | 0.512
12 | GUUCCGUUGGCGUAAUGGUAAGGCGUCUGCCUCCUCAGCAGAAGAGUGCGGAUUCGAGUCCCGUACCGAACG | ≤ 0.5
13 | GUUCCGUUGGCGUAAUGGUAAGGCGUCUGCCUCCUAAGGAGAAGACUGCGGGUUCGAGUCCCGUAAGGUACG | ≤ 0.5
14 | GUUCCGUUGGCGUAAUGGUAAGGCGUCUCCUUCCUAAGGAGAAGACUGCGGGUUCGAGUCCCGUACGGAUCG | 0.661
15 | GUUCCGUUGGCGUAAUGGUAAGGCGUCUCCUUCCUAAGGAGAAGAUUGCGGGUUCGAGUCCCGUACGGUACG | 0.526
16 | GUUCCGUUGGCGUAAUGGUAAGGCGUCUCCCUCAUAAGGAGAAGACUGCGGGUUCGAGUCCCGUACGGAACG | 0.757
17 | GUUCCGUUGGCGUAAUGGUAAGGCGUCUCCCUCGUAAGGAGAAGACUGCGGGUUCGAGUCCCGUACGGAACG | 0.612
18 | GUUCCGUUGGCGUAAUGGUAAGGCGUCUACCUCCUAAGGAGAAGACUGCGGGAUCGAGUCCCGUACGGAACG | ≤ 0.5
19 | GUUCCGUUGGCGUAAUGGUAAGGCGUCUCUCUCCUAAGGAGAAGACUGAGGGUUCGUGUCUCGUACGGAACG | 0.548

Row | Variant | yeast fitness
20 | GUUCCGUUGGCGUAAUGGUAAGGCGUCUCCAUCCUAAGGAGAAGACCGGGGGUUCGAGUCCCCUACGGUACG | ≤ 0.5
21 | GUUCCGUUGGCGUAAUGGUAAGGCGUGUCCGUCCUAAGGAGAAGACUGCGGGUUCGUGUCCCGUACGGAACG | ≤ 0.5
22 | GUUCCGUUGGCGUAAUGGUAAGGCGUGUCCCUCCUAAGGAGAAGACCGCGGGUUCGAGCCCUGUACGUAACG | ≤ 0.5
23 | GUUCCGUUGGCGUAAUGGUAAGGCGUCUCCGUCCUAAGGAGAAGACUGCGGCUUCGAGUCCCGUACGGAACG | ≤ 0.5
24 | GUUCCGUUGGCGUAAUGGUAAGGCGUCUCCGUCCUAAGGAGAAGACUGCGGGUUUGAGUCGGGUACGGAACG | ≤ 0.5
25 | GUUCCGUUGGCGUAAUGGUAAGGCGUCUACCUCCUAAGGAGAAGACUGCGGGUUCGAAUCGCGUACGGAUCG | ≤ 0.5
26 | GUUCCGUUGGCGUAAUGGUAAGGCGUGUCCCUUCUAAGAAAAAGACUGCGGGUUCGAGUCCCGUACGGAACG | ≤ 0.5
27 | GUUCCGUUGGCGUAAUGGUAAGGCGUCUGCCUCCUAAGGAGAACACUGCGGGUUCAGGUCCCGUACUGACCG | ≤ 0.5
28 | GUUCCGUUGGCGUAAUGGUAAGGCGUCUCCAUCCUAAGGAGAAGACUGGGGGUUCGAGUCCCCUACGGAACG | 0.545
29 | GUUCCGUUGGCGUAAUGGUAAGGCGUCUCCGUCCUAAGGAGAAGACUGCGGGUUCGAGUCCUGUACGGAUCG | ≤ 0.5
30 | GUUCCGUUGGCGUAAUGGUAAGGCGUCUGCCUCCUAAGGAGAGGACUGCGGGUUCGAGUCCCUUACGGAACG | ≤ 0.5
31 | GUUCCGUUGGCGUAAUGGUAAGGCGUCUCUCUCCUAAGGAGAAGACUGGGGGUUCGAGUCCCGUACGGAACG | ≤ 0.5
32 | GUUCCGUUGGCGUAAUGGUAAGGCGUCUCCUUCCUAAGGAGAAGACUGCGGGUUCGAGGCCCGUACGGAACG | 0.539
33 | GUUCCGUUGGCGUAAUGGUAAGGCGUUUCCCUCCUAAGGAGAAGACUGCGGGUUCGAGUCCCGUACGAAACG | 0.623
34 | GUUCCGUUGGCGUAAUGGUAAGGCGUCUCACUCCUAAGGAGCAGACUGCGGGUUCGAAUCCCGUACGGAACG | ≤ 0.5
35 | GUUCCGUUGGCGUAAUGGUAAGGCGUCUCCCUACUAAGGAGAAGACUGGGGGUUCGAGUCCCGUACGGAACG | 0.592
36 | GUUCCGUUGGCGUAAUGGUAAGGCGUCUCUCUCCUAGGGAGAUGACUGCGGGUUCGAGUCCCGUACAGAACG | 0.603
37 | GUUCCGUUGGCGUAAUGGUAAGGCGUCUCCCUUCUAAGGAGUGGACUGCGGGUUCGAGUCACGUACGGAACG | ≤ 0.5
38 | GUUCCGUUGGCGUAAUGGUAAGGCGUCUGCCUCCUCAGCAGAAGAGUGCGGAUUCGAGUCCCGUACGGAACG | ≤ 0.5
